Bioassay records deposited in PubChem by several laboratories.
CSC inhib: cancer stem cell inhibition; cancer stem cell-like cells viability, luminescence; inhibition, % at 7.5 µM; hit rate 1.1% among 300,000; AID 2717; in the data active = inhibition above about 75%; inconclusive = no clear call, values can overlap the other calls; tested in HMLE shEcad cells
T cruzi inh: blocks replication of Trypanosoma cruzi. AID 1885. inhibition, % (concentration not given with the values). T. cruzi beta-gal in NIH3T3, luminescence, 90 h. hit rate 1.4% among 300,000;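 active = mean inhibition across valid replicates above about 55%, limit read from the data; inconclusive = mean below that limit but half or more replicates reach it; inactive = mean below it, under half of replicates reach it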;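 note: signal also drops with host cell toxicity which is not excluded here; 0% = plate median of DMSO wells and 100% = zero luminescence signal; higher percent means less beta-gal luminescence so fewer parasites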
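Assay system: NIH/3T3 fibroblasts plus reporter T. cruzi. Amount: NIH/3T3 cells, 5,000 per well. Buffer or medium: DMEM, 2% fetal bovine serum. Doses: compound pinned at 50 nL/well, DMSO. Schedule: ≥90 h infection period, 3 h prior cell attachment. Signal: luminescent β-galactosidase signal after 60 min lysis. Read-out: parasite load inhibition, %.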
Beta apoptosis: beta cell apoptosis inhibition; INS-1E cytokine-induced death, ATP luminescence, 48 h; percent of positive-control rescue, neutral wells zero; protection from apoptosis, % (test concentration not listed); hit rate 0.8% among 300,000; AID 435005;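 active = Every replicate reaches about 75%, or at least half do and their mean reaches it too, limit read from the data; inconclusive = At least half of replicates reach the limit but their mean does not; inactive = Under half of replicates reach the limit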;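 note: 0% = cytokine-treated negative control wells and 100% = positive control rescue; higher means more ATP so stronger rescue from cytokine killing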
Mdm2-MdmX inh: disrupts the human Mdm2-MdmX interaction. SaOS-2 split-luciferase Mdm2/MdmX complementation, luminescence. hit rate 3% among 330,000. inhibition, % at 8 µM. AID 485346;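 active = inhibition of at least 50% at 8 µM in the primary screen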
Target sequence (O15151 whole entry, looked up): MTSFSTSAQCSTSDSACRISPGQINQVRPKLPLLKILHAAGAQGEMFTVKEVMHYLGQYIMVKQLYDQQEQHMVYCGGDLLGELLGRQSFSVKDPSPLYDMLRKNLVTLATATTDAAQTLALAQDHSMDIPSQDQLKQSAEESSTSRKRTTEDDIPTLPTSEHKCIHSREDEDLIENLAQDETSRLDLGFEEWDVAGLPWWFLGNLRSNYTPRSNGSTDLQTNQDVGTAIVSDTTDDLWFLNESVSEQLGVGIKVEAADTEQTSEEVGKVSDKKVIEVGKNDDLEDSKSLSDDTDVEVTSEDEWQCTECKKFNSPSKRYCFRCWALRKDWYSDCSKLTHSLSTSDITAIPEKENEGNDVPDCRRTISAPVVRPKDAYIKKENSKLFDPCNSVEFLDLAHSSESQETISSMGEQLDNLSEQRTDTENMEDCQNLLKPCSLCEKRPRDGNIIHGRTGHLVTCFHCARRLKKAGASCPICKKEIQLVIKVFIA
Target sequence (Q00987 whole entry, looked up): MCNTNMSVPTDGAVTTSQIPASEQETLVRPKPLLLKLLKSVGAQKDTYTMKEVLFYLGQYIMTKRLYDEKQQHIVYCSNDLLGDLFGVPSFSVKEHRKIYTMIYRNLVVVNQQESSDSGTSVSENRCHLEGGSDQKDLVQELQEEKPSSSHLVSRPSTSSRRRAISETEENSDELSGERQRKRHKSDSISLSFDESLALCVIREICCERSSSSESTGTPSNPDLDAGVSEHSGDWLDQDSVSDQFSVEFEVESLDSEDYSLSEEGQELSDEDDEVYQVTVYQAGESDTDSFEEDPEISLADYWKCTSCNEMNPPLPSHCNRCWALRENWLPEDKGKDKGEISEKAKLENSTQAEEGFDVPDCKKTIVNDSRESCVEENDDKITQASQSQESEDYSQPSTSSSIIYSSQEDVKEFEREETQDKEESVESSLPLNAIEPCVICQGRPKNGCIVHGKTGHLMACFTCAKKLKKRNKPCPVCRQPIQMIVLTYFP
SKKanGAS inh: SKKanGAS growth inhibition. S. pyogenes SKKanGAS, kanamycin growth, BacTiter-Glo, 6 h. hit rate 1.3% among 300,000. AID 1662. inhibition, % at 7.5 µM;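 active = mean replicate score, as percent of positive control median, at least 50; inconclusive = mean below 50 but one replicate at or above 50; inactive = mean and every replicate below 50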;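 note: strain carries kanamycin resistance gene driven by streptokinase promoter and grows in 40 µg/ml kanamycin; loss of luminescence reflects streptokinase promoter inhibition or plain growth inhibition; 0% = median of DMSO wells and 100% = positive control at its reference dose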
Calb FLC: C. albicans growth modulation with fluconazole; C. albicans CaCi-2 (fluconazole-resistant clinical isolate) + fluconazole, Alamar Blue growth, 48 h; growth inhibition, % (no concentration beside the values); hit rate 0.57% among 300,000; AID 1979;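 active = growth inhibition above about 58% in most replicates, limit read from the data, passing the limit was not always enough; inconclusive = exactly half the replicates above a set limit; inactive = most replicates below a set limit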;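 note: all wells also contain fluconazole at 8 µg/ml as a sub-toxic cotreatment; 0% = median of DMSO wells and 100% = median of geldanamycin control wells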
Numbers without * were called inactive; ? = inconclusive; nt = no result given. Compounds with a hit are over-represented: about 5.7% of the library has one in this group of screens.

SMILES	CSC inhib	T cruzi inh	Beta apoptosis	Mdm2-MdmX inh	SKKanGAS inh	Calb FLC
O=S(=O)(NCc1ccncc1)c1ccc(Br)s1	4.9	18.1	115.9*	14.1	-6.9	9.9
CCC1CCCCN1C(=O)c1cc(COc2ccc3ncccc3c2)on1 (configuration not stated)	-4.1	35.0	112.9*	-23.6	-7.2	15.2
COc1ccc(CCN2C(=S)N(C)C(=O)C2CC(=O)Nc2ccc(F)cc2)cc1 (configuration not stated)	61.3	23.5	nt	2.0	11.6	-5.6
C/C(=N\N=C(/N)SC1CC(=O)N(c2ccc(Cl)c(Cl)c2)C1=O)c1cccs1 (configuration not stated)	78.7*	-16.5	0.3	16.6	97.6*	?
COc1ccc2nc(N(CCN(C)C)C(=O)c3ccc4c(c3)OCCO4)sc2c1	-5.2	64.5*	-7.2	-6.0	-0.2	0.2
Cc1cc(C)nc(NC2=NCC(=O)N2CCc2c[nH]c3ccccc23)n1	nt	15.0	0.0	12.0	-3.1	-0.1
O=C1CC(N(CCc2ccccc2)C(=S)Nc2cc(Cl)ccc2Cl)C(=O)N1c1c(Cl)cccc1Cl (configuration not stated)	106.7*	47.0	29.9	31.5	29.4	1.3
COc1ccccc1NC(=O)c1sc2ncn(Cc3cccc(C)c3)c(=O)c2c1C	9.0	9.4	9.1	31.0	0.8	0.9
C#CCOCCOCCOCCNc1nc(N2CCN(C(=O)CCCCCCCCCCNC(=O)Cn3cc(CCCCCN)nn3)CC2)nc(N2CCN(C(=O)CCCCCCCCCCNC(=O)[C@H]([C@@H](C)CC)n3cc(CCCCN=C(N)N)nn3)CC2)n1	161.3*	nt	86.4*	10.1	nt	nt
Cn1cc(CN2CCN(c3ncccn3)CC2)c(-c2cccc(Cl)c2)n1	14.7	13.5	-4.2	11.8	2.8	46.1
CCCn1c(NC(=O)c2ccccc2Br)nc2ccccc21	26.7	28.4	24.6	31.3	57.9*	64.2
O=c1nccc(N/N=C/c2ccccc2O)[nH]1	8.3	-1.2	124.7*	32.3	12.4	7.1
Cc1ccc(NC(=O)c2ccc(Cl)cc2Cl)cc1O	24.6	6.2	6.2	-198.2	-0.9	1.9
O=C(NC(=S)N1CCN(c2ccc(F)cc2)CC1)C12CC3CC(CC(C3)C1)C2	7.5	30.8	0.1	4.2	50.9*	1.5
Cc1ccc(-n2nnnc2Sc2ccc(S(=O)(=O)NCCN(C)C)cc2[N+](=O)[O-])cc1	98.5*	38.1	9.1	nt	4.3	2.9
O=C1C(=O)N(c2ccccn2)C(c2ccc(Br)cc2)/C1=C(/O)c1ccc(Br)cc1 (configuration not stated)	13.3	5.6	3.0	-13.8	68.6*	-2.7
COc1ccc(/C=C/CN2CCCC(CCC(=O)NCc3ccc(F)c(F)c3)C2)cc1 (configuration not stated)	-2.0	67.9*	-1.8	22.0	-4.8	-6.5
O=C(/C=C/c1ccccc1Cl)Nc1ccccc1	36.2	5.8	5.1	-138.6	11.2	-7.2
Cc1csc2c(N3CCN(C(=O)Nc4ccc(Cl)c(Cl)c4)CC3)ncnc12	10.9	0.1	-2.6	18.9	61.8*	3.1
O=C(NC1CCCC1)c1ccc([N+](=O)[O-])s1	-13.2	72.4*	60.6	-0.8	-4.5	-4.2
O=C1CC(C(=O)NC2CCCCC2)C(c2ccccc2)O1 (configuration not stated)	-1.3	-15.4	1.9	13.9	-0.2	-7.5
O=C(O)c1ccc(N/N=C/C=C/c2ccc([N+](=O)[O-])o2)cc1	3.6	7.4	4.9	-2.7	4.3	-9.1
C=C[C@@H](C)N(Cc1ccc(OC)cc1)S(=O)(=O)N(Cc1ccccc1)[C@H](C=C)C(C)C	12.2	nt	14.8	20.9	nt	nt
c1ccc(-n2ncc3c(N4CCC5(CC4)OCCO5)ncnc32)cc1	7.9	-9.4	2.7	-79.4	-8.8	3.4
COc1cc(N/N=C/c2ccccc2O)ncn1	23.0	-6.8	87.5*	43.0	11.7	43.7
SMILES	CSC inhib	T cruzi inh	Beta apoptosis	Mdm2-MdmX inh	SKKanGAS inh	Calb FLC
CCCc1cc(CNC(=O)C2CCC(=O)N(Cc3ccccc3OC)C2)on1 (configuration not stated)	-7.2	-6.4	-1.0	-5.9	-2.9	-12.6
O=C(CN1CCCC1)Nc1sc2c(c1C(=O)Nc1ccc(Br)cc1)CCC2	12.4	51.5	nt	-7.0	60.9*	8.8
O=C(CN1CCCCCC1)NC(c1ccccc1)c1ccccc1	-8.1	15.2	-0.3	-11.7	-1.4	-6.0
O=C(O)c1ccc(NC(=O)c2cn(-c3ccccc3)nc2-c2cccc(Cl)c2)cc1	-4.6	-4.1	0.3	14.1	26.7	-1.2
CC(=O)c1c(C)[nH]c(C(=O)OCc2ccc(F)cc2Cl)c1C	-1.7	36.1	37.1	21.1	17.9	6.3
CCN1CCN(Cc2ccc(NC(=O)c3ccc(C)c(NC(=O)C[C@@H]4NC(=O)[C@H](Cc5ccccc5)NC4=O)c3)cc2C(F)(F)F)CC1	-22.6	4.7	-10.5	10.3	-2.5	-9.3
C/C(=N\NC(=O)c1nc2ccccn2c1C)c1cc2ccccc2o1	nt	12.5	-3.2	9.5	0.5	-12.8
COc1ccc(CN(C)CC(=O)Nc2cc3oc4ccccc4c3cc2OC)c(OC)c1	84.1*	36.9	5.9	25.5	1.9	6.3
CCc1nc(N2CCCCC2C)c2oc3ccccc3c2n1 (configuration not stated)	102.4*	19.7	15.0	47.8	27.3	-6.1
COc1cc(OC)c2c(-c3cccc(-c4ccc(C#N)cc4)c3)cc(=O)oc2c1	nt	nt	nt	42.7	nt	nt
O=C(NNc1nc2ccc(F)cc2s1)c1cccc(F)c1	62.6	66.9*	48.5	37.3	3.6	44.5
Cc1ccc(CN2CCN(CC(=O)N=Nc3c(O)[nH]c4ccccc34)CC2)cc1	-0.5	57.7*	-0.7	25.2	-0.2	-3.2
N#Cc1cccc(S(=O)(=O)NNC(=O)C23CC4CC(CC(C4)C2)C3)c1	-12.8	nt	-6.7	2.5	nt	nt
COc1ccc2sc(N(CCN(C)C)C(=O)/C=C/c3cccs3)nc2c1	24.8	23.8	-4.0	45.7	14.7	-7.6
O=C(Nc1ccccc1O)C(c1ccccc1)c1ccccc1	3.5	8.4	94.2*	7.4	18.3	-0.3
O=C(Nc1cccc(S(=O)(=O)N2CCCC2)c1)c1cc(=O)[nH]c2ccccc12	nt	nt	-3.7	17.1	nt	nt
COc1ccc(N2CCN(S(=O)(=O)c3c(C)[nH]c(C)c3C(=O)N3CCCC3)CC2)cc1	4.8	-2.9	0.0	18.2	5.3	31.2
COc1ccc(Nc2nnc(-c3ccccc3)c3ccccc23)cc1C(=O)N1CCCCC1	96.9*	-12.9	-1.3	25.1	-3.8	21.0
COc1ccc(CCn2c(-c3cc([N+](=O)[O-])cc([N+](=O)[O-])c3)nc3nc4ccccc4nc32)cc1	-1.9	56.6*	10.6	21.4	5.1	?
CC1(C)C(O)=C(c2nc3ccccc3[nH]2)C(=N)N1c1ccccc1	-14.0	-14.1	25.7	-15.6	25.3	99.8*
CCOC(=O)c1c(CSc2ccccc2)oc2ccc(O)cc12	22.7	14.7	-3.8	-4.6	12.2	?
Cc1ccc(-c2csc3ncnc(SCC(=O)NCC4CCCO4)c23)cc1 (configuration not stated)	nt	nt	-3.6	0.1	nt	nt
